Test results reported in ChEMBL document CHEMBL1129572, “Synthesis and pharmacological properties of novel 8-substituted imidazobenzodiazepines: high-affinity, selective probes for alpha 5-containing GABAA receptors” (J Med Chem, 1996).

Columns and labels:
[1] = Binding affinity for human GABA-A receptor alpha-5--beta-2-gamma-2 expressed in L(tk-) cell membranes
In short: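 Competition binding on membranes of Ltk cells expressing human αxβ2γ2 receptors. Radioligand was [3H]Ro 15-1788, or [3H]Ro 15-4513 for α6β2γ2. Ki is the mean of two determinations differing by less than 10%.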

Mus musculus [2] = organism: Mus musculus; assay: Anticonvulsant activity against convulsions induced by DMCM; format: functional
In short: (§1)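 Male NIH/Swiss mice (~30 g) given graded ip doses of zolpidem, flumazenil or vehicle in 10% diluted Emulphor:90% saline. 10 min later they were challenged ip with DMCM (7.5 mg/kg) or the convulsant test ligand (20 mg/kg). Convulsions were observed; N = 5–10 per dose. ED50 came from nonlinear regression.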

Mus musculus [3] = organism: Mus musculus; assay: Anticonvulsant activity against convulsions induced by Compound 9; format: functional; in short: as §1
[4] = biological target: T1, GABA A receptor alpha-3/beta-2/gamma-2 (Homo sapiens, UniProt P18507+P34903+P47870); assay: Binding affinity for human GABA-A receptor alpha-3-beta-2-gamma-2 expressed in L(tk-) cell membranes
T1 sequence (P47870 whole entry): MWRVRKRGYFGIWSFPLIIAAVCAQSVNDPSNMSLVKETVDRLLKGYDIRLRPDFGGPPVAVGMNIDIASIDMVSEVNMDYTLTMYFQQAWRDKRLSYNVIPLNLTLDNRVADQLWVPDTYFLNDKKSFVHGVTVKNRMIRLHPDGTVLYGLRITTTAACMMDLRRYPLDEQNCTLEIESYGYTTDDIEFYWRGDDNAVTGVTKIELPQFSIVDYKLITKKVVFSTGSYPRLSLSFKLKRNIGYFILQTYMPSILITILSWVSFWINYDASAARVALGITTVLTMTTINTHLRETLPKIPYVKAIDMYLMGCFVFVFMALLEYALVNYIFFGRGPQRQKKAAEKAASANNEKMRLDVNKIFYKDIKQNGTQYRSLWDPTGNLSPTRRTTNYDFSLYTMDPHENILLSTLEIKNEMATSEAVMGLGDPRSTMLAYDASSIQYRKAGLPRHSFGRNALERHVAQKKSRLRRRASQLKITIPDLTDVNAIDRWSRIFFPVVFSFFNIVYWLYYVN
T1 sequence (P18507 whole entry): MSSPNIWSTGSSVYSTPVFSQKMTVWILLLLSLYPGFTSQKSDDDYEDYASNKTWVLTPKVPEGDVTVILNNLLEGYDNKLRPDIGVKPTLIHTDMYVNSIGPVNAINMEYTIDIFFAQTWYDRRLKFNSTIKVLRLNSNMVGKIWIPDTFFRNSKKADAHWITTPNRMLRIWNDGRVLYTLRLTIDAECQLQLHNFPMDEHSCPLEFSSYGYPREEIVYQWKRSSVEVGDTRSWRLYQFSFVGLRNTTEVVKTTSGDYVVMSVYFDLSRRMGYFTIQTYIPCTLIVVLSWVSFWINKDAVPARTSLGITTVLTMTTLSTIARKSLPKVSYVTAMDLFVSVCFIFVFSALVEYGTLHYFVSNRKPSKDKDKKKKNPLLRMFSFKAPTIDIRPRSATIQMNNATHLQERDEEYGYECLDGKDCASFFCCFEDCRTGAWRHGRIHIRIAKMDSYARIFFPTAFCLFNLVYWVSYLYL
T1 sequence (P34903 whole entry): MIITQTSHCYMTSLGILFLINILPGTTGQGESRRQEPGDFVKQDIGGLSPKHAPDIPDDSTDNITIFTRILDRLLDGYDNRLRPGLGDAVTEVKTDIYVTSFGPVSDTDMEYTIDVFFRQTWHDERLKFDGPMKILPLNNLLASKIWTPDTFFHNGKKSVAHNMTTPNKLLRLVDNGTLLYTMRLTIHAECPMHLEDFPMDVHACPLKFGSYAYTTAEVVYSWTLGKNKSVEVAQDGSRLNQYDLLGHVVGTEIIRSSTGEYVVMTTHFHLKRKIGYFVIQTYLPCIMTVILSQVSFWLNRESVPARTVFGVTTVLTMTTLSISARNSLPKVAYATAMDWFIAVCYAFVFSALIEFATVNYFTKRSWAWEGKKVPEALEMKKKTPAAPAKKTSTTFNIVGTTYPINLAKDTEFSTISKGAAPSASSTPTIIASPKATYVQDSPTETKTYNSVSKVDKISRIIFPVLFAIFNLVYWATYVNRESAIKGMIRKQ

[5] = biological target: T2, GABA A receptor alpha-2/beta-2/gamma-2 (Homo sapiens, UniProt P18507+P47869+P47870); assay: Binding affinity for human GABA-A receptor alpha-2-beta-2-gamma-2 expressed in L(tk-) cell membranes
T2 sequence (P47870 whole entry): T1 sequence (P47870 whole entry)
T2 sequence (P18507 whole entry): T1 sequence (P18507 whole entry)
T2 sequence (P47869 whole entry): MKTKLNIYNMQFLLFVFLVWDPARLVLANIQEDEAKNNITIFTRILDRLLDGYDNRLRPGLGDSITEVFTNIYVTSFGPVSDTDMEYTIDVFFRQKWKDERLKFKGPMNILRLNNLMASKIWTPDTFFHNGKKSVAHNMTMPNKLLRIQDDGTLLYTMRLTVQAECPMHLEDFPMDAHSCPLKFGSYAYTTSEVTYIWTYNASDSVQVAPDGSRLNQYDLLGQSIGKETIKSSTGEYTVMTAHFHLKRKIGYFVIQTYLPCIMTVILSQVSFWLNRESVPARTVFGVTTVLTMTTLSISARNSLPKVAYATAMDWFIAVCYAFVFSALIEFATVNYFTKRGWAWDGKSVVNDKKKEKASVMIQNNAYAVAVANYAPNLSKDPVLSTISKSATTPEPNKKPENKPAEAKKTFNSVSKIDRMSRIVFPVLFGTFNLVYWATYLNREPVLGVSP

Mus musculus [6] = organism: Mus musculus; assay: Convulsant activity was evaluated; format: functional
In short: (§2)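 Adult male NIH/Swiss mice (~30 g) got a single ip injection of graded doses (up to 40 or 80 mg/kg) or vehicle, suspended in 10% diluted Emulphor:90% saline with warming and sonication. They were observed 10 min; tonic/clonic convulsions with loss of righting reflex were scored. CD50 is the dose seizing half the maximal number convulsing, by nonlinear regression.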

Homo sapiens = organism: Homo sapiens; assay: Relative binding affinity for GABA-A receptor alpha-5 over alpha1 subunits
[7] = biological target: GABA A receptor alpha-6/beta-2/gamma-2 (Homo sapiens, UniProt P18507+P47870+Q16445); assay: Binding affinity for human GABA-A receptor alpha-6-beta-2-gamma-2 expressed in L(tk-) cell membranes
[8] = biological target: T3, GABA-A receptor; alpha-1/beta-2/gamma-2 (Homo sapiens, UniProt P14867+P18507+P47870); assay: Binding affinity for human GABA-A receptor alpha-1-beta-2-gamma-2 expressed in L(tk-) cell membranes
T3 sequence (P14867 whole entry): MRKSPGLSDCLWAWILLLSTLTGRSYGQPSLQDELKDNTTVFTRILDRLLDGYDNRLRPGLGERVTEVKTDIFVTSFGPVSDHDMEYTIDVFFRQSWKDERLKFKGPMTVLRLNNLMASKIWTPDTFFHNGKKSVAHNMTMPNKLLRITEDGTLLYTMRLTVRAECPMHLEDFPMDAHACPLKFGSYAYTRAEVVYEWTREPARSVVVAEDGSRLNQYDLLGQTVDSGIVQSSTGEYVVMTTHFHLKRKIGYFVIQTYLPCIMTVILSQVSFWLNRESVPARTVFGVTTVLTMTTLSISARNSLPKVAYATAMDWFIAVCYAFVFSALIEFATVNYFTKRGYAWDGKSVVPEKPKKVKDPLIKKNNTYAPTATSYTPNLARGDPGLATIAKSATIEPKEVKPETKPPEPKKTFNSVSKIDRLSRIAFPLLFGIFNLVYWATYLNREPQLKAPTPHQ
T3 sequence (P47870 whole entry): T1 sequence (P47870 whole entry)
T3 sequence (P18507 whole entry): T1 sequence (P18507 whole entry)

Mus musculus [9] = organism: Mus musculus; assay: Dose required for 50% seizure of maximum number of animals; format: functional; in short: as §2
Mus musculus [10] = organism: Mus musculus; assay: Convulsant activity was evaluated in mice; format: functional; in short: as §2
[11] = biological target: T4, Gamma-aminobutyric acid receptor subunit alpha-5 (Rattus norvegicus, UniProt P19969); assay: Inhibition of [3H]flunitrazepam binding to alpha5 GABA-A receptor of rat hippocampal membranes; format: cell membranes, Membrane
In short: (§3)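 Male Sprague–Dawley rat hippocampal or cerebellar membranes, washed in 50 mM Tris-citrate pH 7.4. They were incubated with ~1 nM [3H]flunitrazepam (final) plus NaCl, 120 min at 0–4 °C, then filtered. Nonspecific binding was set with 10 µM Ro 15-1788. IC50 used 8–12 concentrations; hippocampal data were fitted two-site (F test). Four experiments, mean ± SEM.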

[12] = biological target: GABA-A receptor; anion channel; assay: Inhibition of [3H]flunitrazepam binding to GABA-A receptor of rat cerebral membranes; format: cell membranes, Membrane; in short: as §3
[13] = biological target: GABA-A receptor; anion channel; assay: (§4) Inhibition of [3H]flunitrazepam binding to low affinity GABA-A receptor of rat hippocampal membranes; format: cell membranes, Membrane; in short: as §3
[14] = biological target: T4, Gamma-aminobutyric acid receptor subunit alpha-5; assay: Inhibition of [3H]flunitrazepam binding to alpha-5 GABA-A receptor of rat hippocampal membranes; format: cell membranes, Membrane; in short: as §3
[15] = biological target: GABA-A receptor; anion channel; assay: as §4; format: cell membranes, Membrane; in short: as §3; remark: listed apart in the source
[16] = biological target: T4, Gamma-aminobutyric acid receptor subunit alpha-5; assay: Inhibition of [3H]flunitrazepam binding to high affinity GABA-A receptor of rat hippocampal membranes; format: cell membranes, Membrane; in short: as §3
Mus musculus [17] = organism: Mus musculus; assay: Proconvulsant potency at which 50% of the animals (mice) convulsed 15 min after receiving PTZ.; format: functional; settings: read-out: PD50
In short: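 Mice got a single ip dose of the ligand or vehicle, then PTZ (40 mg/kg ip) 15 min later, and were observed 10 min. N = 5–10 per group. PD50 is the dose at which 50% of animals convulsed, by nonlinear regression.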

Sequence of GABA A receptor alpha-6/beta-2/gamma-2 (Q16445 whole entry, one chain of several): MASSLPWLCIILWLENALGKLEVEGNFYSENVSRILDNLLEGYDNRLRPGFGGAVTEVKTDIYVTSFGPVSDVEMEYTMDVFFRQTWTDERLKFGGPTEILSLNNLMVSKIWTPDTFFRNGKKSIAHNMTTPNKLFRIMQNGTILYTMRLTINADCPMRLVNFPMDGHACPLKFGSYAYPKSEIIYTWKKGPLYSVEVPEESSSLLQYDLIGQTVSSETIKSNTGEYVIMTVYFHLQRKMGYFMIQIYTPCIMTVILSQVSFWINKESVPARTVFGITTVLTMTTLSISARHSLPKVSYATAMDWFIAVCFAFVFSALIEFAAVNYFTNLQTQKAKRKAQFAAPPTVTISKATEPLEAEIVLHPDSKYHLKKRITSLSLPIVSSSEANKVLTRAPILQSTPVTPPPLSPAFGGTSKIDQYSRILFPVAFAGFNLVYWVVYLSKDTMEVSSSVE
T4 sequence (P19969 whole entry): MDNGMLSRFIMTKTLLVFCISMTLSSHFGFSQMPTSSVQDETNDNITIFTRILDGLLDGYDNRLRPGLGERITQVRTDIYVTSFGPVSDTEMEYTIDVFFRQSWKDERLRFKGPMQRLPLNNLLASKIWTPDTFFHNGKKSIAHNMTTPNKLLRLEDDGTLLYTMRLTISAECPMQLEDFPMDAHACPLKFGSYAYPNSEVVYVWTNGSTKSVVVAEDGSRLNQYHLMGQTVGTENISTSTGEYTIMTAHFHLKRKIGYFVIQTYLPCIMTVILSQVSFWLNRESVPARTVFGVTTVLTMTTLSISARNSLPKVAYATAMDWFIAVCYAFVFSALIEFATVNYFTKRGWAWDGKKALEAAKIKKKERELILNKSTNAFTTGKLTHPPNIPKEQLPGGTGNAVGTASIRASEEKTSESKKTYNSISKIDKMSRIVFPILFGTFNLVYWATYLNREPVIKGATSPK

Structure (SMILES)	Ki [1] [nM]	Ki [4] [nM]	Ki [5] [nM]	Ratio (Homo sapiens)	Ki [7] [nM]	Ki [8] [nM]	CD50 (Mus musculus [9]) [mg/kg]	also measured
CCOC(=O)c1ncn2c1CN(C)C(=O)c1cc(N=[N+]=[N-])ccc1-2 [Ro-154513]	0.26	–	–	–	–	–	–	–
Cc1ccc(-c2nc3ccc(C)cn3c2CC(=O)N(C)C)cc1 [ZOLPIDEM]	–	–	–	–	–	–	–	ED50 (Mus musculus [2]): 0.4 mg/kg; ED50 (Mus musculus [3]): 7 mg/kg
C#Cc1ccc2c(c1)C(=O)N(C)Cc1c(C(=O)OCC)ncn1-2	0.5	25.8	21.4	60	28.8	28.4	24	Activity (Mus musculus [6]): 70%
CC#Cc1ccc2c(c1)C(=O)N(C)Cc1c(C(=O)OCC)ncn1-2	1.7	16.5	22.2	6	> 100	10.1	–	–
C#Cc1ccc2c(c1)C(=O)N(C)Cc1c(C(=O)OC(C)(C)C)ncn1-2	0.4	18.7	26.3	67.3	5.1	26.9	5.9	Activity (Mus musculus [10]): 80%; IC50 [11]: 67.2 nM; IC50 [12]: 79.8 nM; IC50 [13]: 70.7 nM; IC50 [14]: 0.33 nM; IC50 [15]: 85.6 nM; IC50 [16]: 0.6 nM
CCOC(=O)c1ncn2c1CN(C)C(=O)c1cc(CC)ccc1-2	1.5	26.1	27	13.8	176	20.4	–	–
CCc1ccc2c(c1)C(=O)N(C)Cc1c(C(=O)OC(C)(C)C)ncn1-2	1.7	25.3	56	8.6	22.9	14.8	–	–
CCOC(=O)c1ncn2c1CN(C)C(=O)c1cc(C#C[Si](C)(C)C)ccc1-2	5	198	142	24	114	–	70.9	Activity (Mus musculus [10]): 85%
CCOC(=O)c1ncn2c1CN(C)C(=O)c1cc(F)ccc1-2 [FLUMAZENIL]	–	–	–	–	–	–	–	ED50 (Mus musculus [2]): 2.3 mg/kg; ED50 (Mus musculus [3]): 3.8 mg/kg
CN1Cc2c(C(=O)OC(C)(C)C)ncn2-c2ccc(C#C[Si](C)(C)C)cc2C1=O	2.61	255	143	75.5	58.6	197	2.3	Activity (Mus musculus [10]): 22%; ED50 (Mus musculus [17]): 40 mg/kg
CN1Cc2c(C(=O)OC(C)(C)C)ncn2-c2ccc(Br)cc2C1=O	0.5	9.2	10.7	24	9.4	11.4	–	–
CCOC(=O)c1ncn2c1CN(C)C(=O)c1cc(C#CC[Si](C)(C)C)ccc1-2	> 300	> 300	> 300	–	> 300	> 300	–	–
